Laboratory results from ChEMBL document CHEMBL3108762, “Novel pyridazinone inhibitors for vascular adhesion protein-1 (VAP-1): old target-new inhibition mode” (J Med Chem, 2013).
The source made the active and inactive calls. The rule behind the calls is not given here.

How the values were obtained:
Cricetinae = test: Inhibition of hamster VAP-1
[1] = biological target: T1, Amine oxidase [copper-containing] 3 (Mus musculus) (UniProt O70423); test: Inhibition of mouse recombinant VAP-1 transfected in CHO cells using 2,4-dichlorophenol/benzylamine as substrate at 1 nM to 50 uM incubated for 30 mins prior to benzylamine addition measured after 1 hr by spectrophotometry; assay type: cell-based
T1 sequence (whole entry): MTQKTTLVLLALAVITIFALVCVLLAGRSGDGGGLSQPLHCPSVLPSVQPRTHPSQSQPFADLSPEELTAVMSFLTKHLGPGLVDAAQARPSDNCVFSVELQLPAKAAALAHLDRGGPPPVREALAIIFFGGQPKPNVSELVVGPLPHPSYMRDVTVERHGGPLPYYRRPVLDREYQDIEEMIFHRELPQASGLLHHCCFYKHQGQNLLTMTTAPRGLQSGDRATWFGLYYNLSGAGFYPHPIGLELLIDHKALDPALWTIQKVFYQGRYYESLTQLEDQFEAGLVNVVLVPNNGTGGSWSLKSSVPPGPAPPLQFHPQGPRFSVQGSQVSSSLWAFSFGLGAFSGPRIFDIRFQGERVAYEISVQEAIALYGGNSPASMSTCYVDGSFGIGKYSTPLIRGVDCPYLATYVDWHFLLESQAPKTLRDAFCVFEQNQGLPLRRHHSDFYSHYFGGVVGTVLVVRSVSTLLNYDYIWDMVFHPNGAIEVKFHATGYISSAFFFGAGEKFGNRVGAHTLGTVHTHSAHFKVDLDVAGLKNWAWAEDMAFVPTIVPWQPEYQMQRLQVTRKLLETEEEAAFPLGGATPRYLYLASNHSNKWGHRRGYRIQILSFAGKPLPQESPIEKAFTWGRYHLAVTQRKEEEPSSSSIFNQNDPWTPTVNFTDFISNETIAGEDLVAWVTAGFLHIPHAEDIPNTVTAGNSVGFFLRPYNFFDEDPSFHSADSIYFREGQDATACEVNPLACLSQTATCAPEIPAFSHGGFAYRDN
Summary of the method: (§1)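 Coupled colorimetric H2O2 assay with lysate of CHO cells stably expressing full-length VAP-1 of the listed species, dosed to give 0.6 A490/h. Conditions: 0.2 M potassium phosphate pH 7.6, 1 mM 2,4-dichlorophenol, 500 μM 4-aminoantipyrine, 4 U/ml HRP, inhibitor 1 nM–50 μM. Preincubated 30 min at 37 °C, then 1 mM benzylamine (final) for 1 h at 37 °C; A490 read, background-corrected, percent inhibition versus control, IC50 fitted; mean of two to six experiments ± SE.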

[2] = biological target: T2, Diamine oxidase [copper-containing] (Sus scrofa) (UniProt Q9TRC7); test: Inhibition of pig kidney DAO at 100 uM
T2 sequence (whole entry): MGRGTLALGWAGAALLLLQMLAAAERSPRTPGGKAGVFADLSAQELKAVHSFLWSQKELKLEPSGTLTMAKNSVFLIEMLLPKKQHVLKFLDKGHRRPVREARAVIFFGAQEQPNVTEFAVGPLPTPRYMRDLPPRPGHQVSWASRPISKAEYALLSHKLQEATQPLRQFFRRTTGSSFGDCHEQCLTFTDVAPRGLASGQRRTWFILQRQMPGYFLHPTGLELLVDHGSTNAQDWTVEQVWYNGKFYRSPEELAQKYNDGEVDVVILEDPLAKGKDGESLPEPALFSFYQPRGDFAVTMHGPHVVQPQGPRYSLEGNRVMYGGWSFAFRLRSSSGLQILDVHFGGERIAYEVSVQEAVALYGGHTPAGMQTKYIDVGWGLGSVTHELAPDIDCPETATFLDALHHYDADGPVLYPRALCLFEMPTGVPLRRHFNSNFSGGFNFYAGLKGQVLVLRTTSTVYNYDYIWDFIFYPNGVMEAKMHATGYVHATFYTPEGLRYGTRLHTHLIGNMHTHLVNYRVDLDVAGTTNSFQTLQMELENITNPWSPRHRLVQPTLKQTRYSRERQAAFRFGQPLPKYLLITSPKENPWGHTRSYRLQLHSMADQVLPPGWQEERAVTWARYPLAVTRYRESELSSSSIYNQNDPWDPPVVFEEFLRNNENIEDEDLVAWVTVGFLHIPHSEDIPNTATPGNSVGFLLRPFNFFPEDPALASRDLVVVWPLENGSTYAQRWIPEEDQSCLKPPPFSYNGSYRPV

[3] = Inhibition of cynomolgus monkey recombinant VAP-1 transfected in CHO cells using 2,4-dichlorophenol/benzylamine as substrate incubated for 30 mins prior to benzylamine addition measured after 1 hr by spectrophotometry; assay type: cell-based, Macaca fascicularis; summary of the method: as §1
[4] = biological target: T3, Amine oxidase [copper-containing] 3 (Homo sapiens, UniProt Q16853); test: Inhibition of human recombinant VAP-1 transfected in CHO cells using 2,4-dichlorophenol/benzylamine as substrate incubated for 30 mins prior to benzylamine addition measured after 1 hr by spectrophotometry; assay type: cell-based; summary of the method: as §1
T3 sequence (Q16853 whole entry): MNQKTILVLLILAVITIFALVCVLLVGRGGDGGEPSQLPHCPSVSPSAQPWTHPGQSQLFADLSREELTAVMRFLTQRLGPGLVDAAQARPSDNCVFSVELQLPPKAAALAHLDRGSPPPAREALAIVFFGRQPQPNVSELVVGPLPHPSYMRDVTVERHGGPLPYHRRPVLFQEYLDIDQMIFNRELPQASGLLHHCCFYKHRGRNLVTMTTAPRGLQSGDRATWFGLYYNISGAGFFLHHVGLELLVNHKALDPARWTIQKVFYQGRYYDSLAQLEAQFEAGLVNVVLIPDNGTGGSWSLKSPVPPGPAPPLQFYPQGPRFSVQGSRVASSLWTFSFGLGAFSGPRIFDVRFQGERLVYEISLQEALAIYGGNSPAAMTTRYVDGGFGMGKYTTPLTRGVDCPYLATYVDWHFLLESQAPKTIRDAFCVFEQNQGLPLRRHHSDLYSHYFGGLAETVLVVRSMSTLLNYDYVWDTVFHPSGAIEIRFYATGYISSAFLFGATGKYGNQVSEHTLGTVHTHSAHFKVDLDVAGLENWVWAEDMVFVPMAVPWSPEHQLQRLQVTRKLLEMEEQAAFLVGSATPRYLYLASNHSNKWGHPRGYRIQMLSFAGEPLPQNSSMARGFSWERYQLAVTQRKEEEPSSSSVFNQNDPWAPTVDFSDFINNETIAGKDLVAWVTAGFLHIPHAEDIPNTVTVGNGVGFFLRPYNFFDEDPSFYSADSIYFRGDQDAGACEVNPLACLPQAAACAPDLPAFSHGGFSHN

Rattus norvegicus = organism: Rattus norvegicus; test: Inhibition of rat liver MAO using vanillic acid/tyramine as substrate at 100 uM incubated for 30 mins prior to tyramine addition measured after 1 hr by spectrophotometry
Summary of the method: (§2)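 Peroxidase-coupled colorimetric assay as for VAP-1, with 1 mM vanillic acid in place of 2,4-dichlorophenol and 0.5 mM tyramine (final) as substrate. Conditions: 0.2 M potassium phosphate pH 7.6, 500 μM 4-aminoantipyrine, 4 U/ml HRP, 30 min preincubation at 37 °C, then 1 h at 37 °C; A490 read. Enzymes: purified human MAO-A or MAO-B from baculovirus-infected BTI insect cells, or total MAO-A/B extracted from rat liver mitochondria. Single-concentration percent inhibition.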

[5] = biological target: T3, Amine oxidase [copper-containing] 3; test: Binding affinity to human recombinant VAP-1 by surface plasmon resonance analysis
Summary of the method: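 Surface plasmon resonance binding kinetics: recombinant purified VAP-1 amine-coupled to a CM5 chip after preconcentration in 10 mM Na acetate pH 4.4 with 10 μM CuCl2.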

[6] = biological target: T4, Amine oxidase [copper-containing] 3 (Rattus norvegicus) (UniProt O08590); test: Inhibition of rat VAP-1
T4 sequence (whole entry): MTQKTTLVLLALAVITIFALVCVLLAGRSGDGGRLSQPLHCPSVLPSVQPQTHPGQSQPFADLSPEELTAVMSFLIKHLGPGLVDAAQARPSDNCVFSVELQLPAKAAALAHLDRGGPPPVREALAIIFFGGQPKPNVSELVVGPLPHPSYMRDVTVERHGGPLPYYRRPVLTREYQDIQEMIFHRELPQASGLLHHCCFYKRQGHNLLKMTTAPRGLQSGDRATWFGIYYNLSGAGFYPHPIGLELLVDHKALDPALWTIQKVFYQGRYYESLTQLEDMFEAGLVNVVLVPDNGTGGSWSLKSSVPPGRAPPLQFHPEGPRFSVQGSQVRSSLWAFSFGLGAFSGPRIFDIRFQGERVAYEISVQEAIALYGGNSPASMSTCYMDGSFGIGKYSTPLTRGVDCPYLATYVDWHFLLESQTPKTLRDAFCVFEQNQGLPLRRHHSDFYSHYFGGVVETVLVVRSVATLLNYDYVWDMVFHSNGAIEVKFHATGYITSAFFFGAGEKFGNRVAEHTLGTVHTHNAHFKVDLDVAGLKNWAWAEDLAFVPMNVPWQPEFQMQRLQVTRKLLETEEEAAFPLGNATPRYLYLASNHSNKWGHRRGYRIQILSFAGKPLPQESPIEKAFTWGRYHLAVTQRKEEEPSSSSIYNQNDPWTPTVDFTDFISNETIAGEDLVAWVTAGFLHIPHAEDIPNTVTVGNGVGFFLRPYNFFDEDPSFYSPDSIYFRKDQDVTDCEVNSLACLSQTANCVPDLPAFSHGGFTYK

Cavia porcellus = organism: Cavia porcellus; test: Inhibition of guinea pig VAP-1
MAO-A = biological target: T5, MAO-A (Homo sapiens, UniProt P21397); test: Inhibition of human recombinant MAO-A expressed in baculovirus infected BTI insect cells using vanillic acid/tyramine as substrate at 20 uM incubated for 30 mins prior to tyramine addition measured after 1 hr by spectrophotometry; details: probe tyramine (with vanillic acid); summary of the method: as §2
T5 sequence (P21397 whole entry): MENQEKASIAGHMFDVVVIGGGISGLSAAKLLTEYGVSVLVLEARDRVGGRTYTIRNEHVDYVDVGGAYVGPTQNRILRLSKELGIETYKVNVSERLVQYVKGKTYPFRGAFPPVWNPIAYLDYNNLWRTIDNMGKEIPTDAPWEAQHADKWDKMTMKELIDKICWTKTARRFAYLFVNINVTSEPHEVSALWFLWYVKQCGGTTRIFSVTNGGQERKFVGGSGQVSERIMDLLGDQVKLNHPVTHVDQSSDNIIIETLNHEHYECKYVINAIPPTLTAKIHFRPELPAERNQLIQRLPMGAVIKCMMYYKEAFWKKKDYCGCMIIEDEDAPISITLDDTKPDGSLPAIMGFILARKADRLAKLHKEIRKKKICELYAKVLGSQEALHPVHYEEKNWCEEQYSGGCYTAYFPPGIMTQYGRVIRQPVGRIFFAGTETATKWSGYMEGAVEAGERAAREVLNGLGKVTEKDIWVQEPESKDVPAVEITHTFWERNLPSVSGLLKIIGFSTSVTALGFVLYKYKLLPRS

MAO-B = biological target: T6, MAO-B (Homo sapiens, UniProt P27338); test: Inhibition of human recombinant MAO-B expressed in baculovirus infected BTI insect cells using vanillic acid/tyramine as substrate at 20 uM incubated for 30 mins prior to tyramine addition measured after 1 hr by spectrophotometry; details: probe tyramine (with vanillic acid); summary of the method: as §2
T6 sequence (P27338 whole entry): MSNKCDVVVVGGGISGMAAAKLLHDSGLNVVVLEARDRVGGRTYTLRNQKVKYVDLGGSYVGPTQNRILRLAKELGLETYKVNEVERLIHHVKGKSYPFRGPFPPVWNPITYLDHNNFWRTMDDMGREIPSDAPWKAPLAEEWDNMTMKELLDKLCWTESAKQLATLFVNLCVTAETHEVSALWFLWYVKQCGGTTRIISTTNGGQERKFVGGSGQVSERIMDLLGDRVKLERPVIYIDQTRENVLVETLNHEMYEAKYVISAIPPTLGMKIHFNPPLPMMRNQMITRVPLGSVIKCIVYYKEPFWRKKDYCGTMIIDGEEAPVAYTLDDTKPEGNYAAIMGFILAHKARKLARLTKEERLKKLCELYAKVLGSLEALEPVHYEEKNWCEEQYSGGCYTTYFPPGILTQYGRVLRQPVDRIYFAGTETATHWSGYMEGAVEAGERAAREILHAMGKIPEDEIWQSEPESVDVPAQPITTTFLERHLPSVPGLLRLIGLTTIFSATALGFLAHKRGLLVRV

[7] = biological target: T2, Diamine oxidase [copper-containing] (Sus scrofa); test: Inhibition of pig kidney DAO at 50 uM

| inhibition (Cricetinae) | inhibition [1] [%] | inhibition [2] [%] | IC50 [3] [nM] | IC50 [4] [nM] | inhibition (Rattus norvegicus) [%] | Kd [5] [nM] | inhibition [6] | inhibition (Cavia porcellus) | Structure (SMILES) | inhibition at 1 h, 20 µM (MAO-A) [%] | inhibition at 1 h, 20 µM (MAO-B) [%] | inhibition [7] [%] |
| --- | --- | --- | --- | --- | --- | --- | --- | --- | --- | --- | --- | --- |
| inactive | 10 | 30 | 250 | 290 | 8 | 200 | inactive | inactive | CC(C)Nc1cc(=O)n(-c2ccccc2)nc1-c1nc[nH]n1 |  |  |  |
| inactive | 24 | 40 | 130 | 71 | 3 | 170 | inactive | inactive | O=c1cc(NC2CCCCC2)c(-c2nc[nH]n2)nn1-c1ccccc1 | 4 | 13 |  |

| Structure (SMILES) | inhibition (Cricetinae) | inhibition [1] [%] | inhibition [2] [%] | IC50 [3] [nM] | IC50 [4] [nM] | inhibition (Rattus norvegicus) [%] | Kd [5] [nM] | inhibition [6] | inhibition (Cavia porcellus) | inhibition at 1 h, 20 µM (MAO-A) [%] | inhibition at 1 h, 20 µM (MAO-B) [%] | inhibition [7] [%] |
| --- | --- | --- | --- | --- | --- | --- | --- | --- | --- | --- | --- | --- |
| CN1CCN(c2ccc(Nc3cc(=O)n(-c4ccc(Cl)cc4)nc3-c3nc[nH]n3)cc2)CC1 | inactive | 23 |  | 26 | 20 | 18 |  | inactive | inactive | 3 | 1 | 36 |
